Bioassay records: PubChem, several laboratories
Most compounds without a hit are left out; they make up all but 4.1% or so of the library.
MC4R ag barr – agonists of human melanocortin 4 receptor (MC4R) beta-arrestin. 0.98% of 360,000 active. AID 540308. U2OS MC4R beta-arrestin complementation, luminescence; percent of melanotan II response, DMSO zero. P32245. activation, % at 8.9 µM;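 active = activation above a per-plate cutoff, the mean activation of sample wells on that plate plus 3 SD, cut at about 8% in these data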
ATG4B inhibitor – blocks human ATG4B protease cleavage of LC3 substrate. Q9Y4P1. inhibition, % at 8.33 µM. 0.51% of 340,000 active. ATG4B cleavage of LC3-PLA2, NBD-HPC fluorescence, 1 h. AID 504462; in the data active = inhibition above about 40%
Target sequence (Q9Y4P1 whole entry, looked up): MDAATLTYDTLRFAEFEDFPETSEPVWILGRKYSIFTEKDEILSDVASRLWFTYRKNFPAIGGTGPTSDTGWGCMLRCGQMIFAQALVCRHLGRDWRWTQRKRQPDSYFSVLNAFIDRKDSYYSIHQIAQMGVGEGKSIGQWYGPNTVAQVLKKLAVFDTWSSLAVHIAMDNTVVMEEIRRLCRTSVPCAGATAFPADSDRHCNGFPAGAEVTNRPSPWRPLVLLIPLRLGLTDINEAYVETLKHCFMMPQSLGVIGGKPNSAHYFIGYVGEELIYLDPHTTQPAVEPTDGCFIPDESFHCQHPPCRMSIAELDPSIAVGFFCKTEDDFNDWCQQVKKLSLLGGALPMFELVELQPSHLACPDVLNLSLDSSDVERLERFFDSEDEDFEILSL
MPTP block – permeability transition pore inhibition | isolated mouse mitochondria, Ca2+ swelling absorbance, 30 min | 1.4% of 360,000 active | AID 602449 | inhibition, % at 10 µM;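 active = inhibition of 50% or more, scaled per plate between neutral and stimulator controls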;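 also: 0% = DMSO wells given calcium and 100% = 1 mM EGTA wells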
MC4R antagonist – blocks human MC4R cAMP signaling | 0.48% of 360,000 active | MC4R-expressing cells, MTII-stimulated cAMP, LANCE TR-FRET | P32245 | inhibition, % at 6.5 µM;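 active = inhibition above its plate's cutoff, the mean of tested wells on that plate plus 3 SD, cut at about 29% in these data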;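 also: 0% = Melanotan II alone and 100% = Melanotan II plus saturating MCL0020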
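Material: U2OS-MC4R stable cell line | Reagent: Melanotan II challenge after compound preincubation | Doses: One concentration, 6.5 µM nominal | Incubation: 30-min compound preincubation, 1-h Melanotan II challenge, 1-h detection, room temperature | Signal: TR-FRET cAMP assay | Replicates: One well per compound, no replicates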
SMARCA2 act – activators of SMARCA2 function | MG213 cells, MMTV-luciferase reporter, dexamethasone, overnight | activation, % at 9.1 µM | AID 652017 | 1% of 370,000 active; in the data active = activation above about 7.8%;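 also: 0% = vehicle wells and 100% = reference activator wells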
Rh123 counter – membrane potential counter-screen of mitochondrial pore inhibitors | shares compounds with MPTP block | isolated mitochondria, Rhodamine 123 fluorescence | inhibition, % at 10 µM | 78% of 5,000 active; in the data active = inhibition above about 22%;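 also: 0% = DMSO vehicle and 100% = positive control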
MPTP abs DR – dose response confirmation of mitochondrial permeability transition pore inhibitors; shares compounds with MPTP block; isolated mitochondria swelling, absorbance; IC50, µM; 58% of 780 active; AID 651561; in the data active = IC50 below about 20 µM
MPTP cs DR – MPTP inhibitor counter-screen activity, dose response; 49% of 780 active; IC50, µM; AID 651564; shares compounds with MPTP block; isolated mitochondria counterscreen, fluorescence read-out; in the data active = IC50 below about 80 µM
The depositor's hits bear a star; i = inactive; . = no result given.

SMILES	MC4R ag barr	ATG4B inhibitor	MPTP block	MC4R antagonist	SMARCA2 act	Rh123 counter	others
COc1ccc(C)cc1Nc1n[n+](-c2ccccc2)c(-c2ccc(N(C)C)cc2)s1	-1	14	89*	-4	-2	100*
NC(CO)c1csc(Nc2ccc(C(F)(F)F)cn2)n1 (centres undefined)	-2	.	4	0	-3	.
CCN1/C(=C/C=C/c2sc3ccccc3[n+]2CC)Sc2ccccc21	2	24	136*	-11	.	84*
Cc1ccc(CN2CCCCC(NC(=O)Cc3cccs3)C2=O)cc1 (centres undefined)	.	.	.	.	-3	.
COc1ccc(C)cc1NC(=O)Nc1cccc(C)c1	-2	-9	11	14	1	.
COc1ccc(CNC(=O)c2cccc3c(-c4cccc(C(N)=O)c4)coc23)cc1OC	0	.	86*	7	-5	83*
Oc1ccc(C[C@@H]2CNCCN2CC2CCCCC2)cc1	0	7	3	-2	-1	.
Cc1ccc(-c2nc3ccccc3n2C)o1	-1	-9	0	-1	1	.
COc1cccc(NC(=S)Nc2ccc(Br)cc2Cl)c1	-3	-4	56*	7	0	69*
Cn1c(-c2ccc(Br)o2)nc2ccccc21	-1	-11	17	-8	7	.
Cc1cccnc1N(C(=O)Nc1cccc(Cl)c1)C1=NCC(C)(C)S1	-1	-2	52*	15	-1	75*
O=C(Cn1cnc2ccccc21)Nc1ccc(SC(F)F)cc1	-2	-1	93*	7	-7	87*
COc1ccc(C(=O)N(C)CC2CCN(CCc3cccc(C(F)(F)F)c3)CC2)cc1C	-1	2	53*	15	-2	-3	MPTP abs DR=12*;MPTP cs DR=42*
O=C(Nc1ccc(N2CCCCC2)c(Cl)c1)c1ncn[nH]1	-1	-7	0	-2	-2	.
Cc1nn(CCC(=O)NNC(=O)Nc2ccccc2F)c(C)c1[N+](=O)[O-]	.	.	.	.	-3	.
COC1C(O)CCC2(CO2)C1C1(C)OC1CC=C(C)C (centres undefined)	.	.	.	.	3	.
CC(=O)c1cn(CCOc2cc(C)ccc2C)c2ccccc12	-1	-3	97*	5	-4	83*
Cc1ccc(CNCCC2=CCCCC2)cc1	4	2	65*	-9	3	-2	MPTP abs DR=19*;MPTP cs DR=48*
O=C(COC(=O)C1(c2ccc(F)cc2)CCCC1)NCc1ccco1	-2	-7	90*	4	-1	3	MPTP abs DR=i;MPTP cs DR=61*
CC1=NN(c2ccccc2)C(=O)/C1=C/c1ccc(Cl)cc1	-1	2	98*	0	0	84*
Cc1cccc(C(=O)NNC2=C(C(=O)C(F)(F)F)CCC2)c1O	-4	20	93*	3	0	92*
COc1ccc(C(CNC(=O)c2ccc(-c3ccccc3)cc2)N(C)C)cc1OC (centres undefined)	0	2	80*	-1	-1	-11	MPTP abs DR=19*;MPTP cs DR=>80
CCN(CC)CCOC(=O)c1ccc(NC(=O)CCCN2C(=O)S/C(=C/c3ccc(OC)cc3)C2=S)cc1	4	-1	61*	5	.	-2
ClC(Cl)c1nnc(-c2ccccc2)c(-c2c[nH]c3ccccc23)n1	8	-3	52*	-4	-1	47*
CCc1nc2sc3c(c2c(=O)n1N)CC(C)(C)OC3	-1	9	1	3	-4	.
SMILES	MC4R ag barr	ATG4B inhibitor	MPTP block	MC4R antagonist	SMARCA2 act	Rh123 counter	others
CC1=NN(c2ccccc2)C(=O)/C1=C/c1c(O)n(-c2ccc(F)cc2)[nH]c1=O	-3	12	61*	-2	2	13
CCCN1C(=O)c2n[nH]c(C(C)C)c2C1c1cccc(C(F)(F)F)c1 (centres undefined)	.	.	.	.	0	.
CCC(=O)Nc1ccc2c(c1)ncn2-c1ccc(OC)cc1	0	-6	-1	16	2	.
C[C@@H]1CNCCN1c1ccc(N2CCS(=O)(=O)CC2)c(C#N)c1	.	.	.	.	0	.
CCCN(CCC)S(=O)(=O)c1ccc(C(=O)Nc2nc(-c3ccccc3)c(C(=O)OCC)s2)cc1	-2	0	80*	6	1	5	MPTP abs DR=14*;MPTP cs DR=12*
N#CCC(=O)Nc1ccc(C(=O)OCC(=O)NC(=O)Nc2ccc3c(c2)OCCO3)cc1	-2	-50	0	14	4	.
CC1=C(C(=O)OC(C)C)C(c2cccc(F)c2)n2ncnc2N1 (centres undefined)	0	-8	2	8	0	.
COc1ccc2[nH]c(CN3CCC(CO)(CCOc4ccccc4)CC3)c(C)c2c1	5	7	66*	3	-2	-16	MPTP abs DR=5.8*;MPTP cs DR=>80
COCCCNC(=O)C[C@@H]1C(=O)N(CCc2ccc(Cl)cc2)C2=CCCCC[C@]21C(=O)OC	.	.	.	.	0	.
Cc1nc(NCCc2ccccc2)c2oc3ccccc3c2n1	0	7	97*	0	-4	75*
CNC(=O)C(=O)NCC(c1cccs1)S(=O)(=O)c1ccc(C)cc1 (centres undefined)	0	0	0	26	-1	.
O=C(NNC(=O)c1cc2ccccc2cc1O)NC1CCCCC1	-3	-10	4	-7	-1	.
CN(c1ccccc1)S(=O)(=O)c1ccc(C(=O)OCC(=O)NCc2ccco2)cc1	-3	-2	1	2	1	.
Oc1ccccc1C1CC(c2cccs2)=NC(c2cccc(Br)c2)N1 (centres undefined)	2	-1	84*	-5	2	97*
CCOC(=O)C1=NOC(C(=O)NCc2ccccc2)(C(=O)c2ccc(OC)cc2)C1 (centres undefined)	.	.	.	.	-3	.
Cc1ccc(S(=O)(=O)N(C)[C@H]2C[C@H]3c4[nH]c5cccc(-c6ccccc6)c5c4CCN3C(=O)[C@H]2[C@H](C)O)cc1	.	.	.	.	-4	.
Cc1ccc(S(=O)(=O)NCCC2=CCCCC2)cc1C(N)=O	-4	-9	-2	5	-4	.
Cc1cc(Nc2cccc(F)c2)nc(-c2ccccc2O)n1	1	9	59*	-3	0	51*
Cc1nn(CC(=O)Nc2sc3c(c2C#N)CCC(C(C)(C)C)C3)c(C)c1[N+](=O)[O-] (centres undefined)	-1	2	81*	8	-1	32*
CC(C)OP(=O)(O)C(C)NC(=O)OCc1ccccc1 (centres undefined)	.	.	.	.	-2	.
